Screening data: PubChem BioAssay, Johns Hopkins Ion Channel Center
Shown are actives, neighbours in structure and some others; about 3.5% of the full set was active somewhere.
MrgX1 antag: blocks BAM8-22 activation of human MrgX1 receptor | Q96LB2 | MRGX1-HEK293 calcium flux, Fluo-4, BAM8-22 antagonism; stronger effect = lower value | B-score at 10 µM | 310,000 tested, 1.3% active | AID 588676;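 active = calcium-response B-score plate-corrected more than 3 library SD below zero, starting fluorescence within 5 deviations, no agonist response on first addition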;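 note: peak minus trough fluorescence over baseline after final BAM8-22 challenge near maximal dose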
Target sequence (Q96LB2 whole entry, looked up): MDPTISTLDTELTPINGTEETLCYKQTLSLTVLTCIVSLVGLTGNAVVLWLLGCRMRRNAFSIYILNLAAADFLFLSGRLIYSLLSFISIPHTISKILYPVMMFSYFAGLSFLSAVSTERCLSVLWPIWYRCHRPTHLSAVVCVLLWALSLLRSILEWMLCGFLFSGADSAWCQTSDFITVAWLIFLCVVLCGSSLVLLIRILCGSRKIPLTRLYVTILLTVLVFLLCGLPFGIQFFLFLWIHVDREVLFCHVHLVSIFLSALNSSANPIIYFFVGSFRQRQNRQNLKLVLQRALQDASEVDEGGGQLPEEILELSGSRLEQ
MrgX1 ag: agonists of human MrgX1 receptor. Q96LB2. B-score at 10 µM. AID 588627. MrgX1-HEK293 cells, Fluo-4 calcium fluorescence, agonist mode; stronger effect = higher value. 310,000 tested, 0.44% active;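 active = calcium response B-score plate-corrected fluorescence ratio at least 3 library SD, with starting fluorescence B-score inside 5 SD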
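Material: MrgX1-expressing HEK293 cells / Dosing: compound as first of three additions / Incubation: overnight seeding, then 1 h dark dye loading / Signal: Fluo-4 NW calcium fluorescence / Evaluation: B-scored fluorescence response ratio / Benchmarks: positive and negative control wells on each plate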
MrgX1 allo act: allosterically activates human MrgX1 receptor signaling. Q96LB2. MrgX1-HEK293, Fluo-4 calcium flux, FDSS; stronger effect = higher value. B-score at 10 µM. 310,000 tested, 0.63% active;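 active = plate-corrected calcium response at least 3 library SD above typical, normal starting fluorescence, not activating the receptor alone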;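 note: compound read alongside a low EC10 to EC30 dose of BAM8-22 agonist; peak minus trough fluorescence over baseline measured at the second addition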
RGS4 inh: human RGS4 inhibition | HEK293 M3R/RGS4 inducible, Fluo-4 calcium flux; stronger effect = higher value; triggered by carbachol at its EC20 | B-score at 10 µM | 310,000 tested, 0.45% active;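 active = B-score, a plate-corrected calcium signal, over three deviations above library mean, with baseline fluorescence within five deviations of library mean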;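 note: RGS4 expression induced by doxycycline in cells with stable M3 receptor; B-score is computed from the integrated fluorescence ratio over baseline after carbachol; higher B-score means a larger calcium signal and so more RGS4 inhibition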
Target sequence (P49798 whole entry, looked up): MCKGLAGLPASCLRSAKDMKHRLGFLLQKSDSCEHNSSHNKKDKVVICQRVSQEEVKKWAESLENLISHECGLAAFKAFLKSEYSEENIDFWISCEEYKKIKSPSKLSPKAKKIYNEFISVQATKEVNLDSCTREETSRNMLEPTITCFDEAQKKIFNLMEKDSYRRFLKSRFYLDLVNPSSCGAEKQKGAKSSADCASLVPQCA
RGS4 pot: RGS4 potentiation or activation; HEK293 M3R/inducible RGS4, carbachol calcium flux Fluo4; stronger effect = lower value; B-score at 10 µM; 310,000 tested, 0.92% active;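 active = B-score of the integrated calcium signal more than 4 SD below the library mean, with starting fluorescence not abnormally high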;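 note: negative B-score means reduced calcium response which marks RGS4 activation or potentiation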
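Also added: carbachol at ECmax as muscarinic agonist stimulus; Assay system: HEK293 cells with stable M3R and inducible RGS4; Timing: overnight RGS4 induction, 30 min dye load 37 °C, 20 min compound RT; Measured by: Fluo4-AM (2 µM) calcium-flux fluorescence, kinetic read.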
RGS4 inh valid: RGS4 inhibitor validation; 1,700 tested, 65% active; calcium response, % at 10 µM; shares compounds with RGS4 inh; HEK293 M3R/RGS4, carbachol calcium Fluo-4 fluorescence; carbachol added at its EC20; 0 = buffer wells, 100 = carbachol control; AID 492999;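 active = duplicate-averaged calcium response above the buffer-only control mean plus 5 SD of those controls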;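 note: integrated fluorescence ratio F max minus min over baseline F0; higher response in RGS4-induced cells means RGS4 inhibition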
RGS4 uninduced: counter-screen for RGS4 inhibitors: effect in non-induced cells; activity (percent), % at 10 µM; HEK293 M3R non-induced, carbachol calcium Fluo-4; submaximal (EC20) carbachol stimulus; buffer wells 0%, carbachol control wells 100%; AID 493000; 1,900 tested, 20% active; shares compounds with RGS4 inh; call rule not given here;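 note: RGS4 induction absent so cells express M3R without RGS4; higher means more calcium signal and flags a non-specific hit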
RGS4 inh ctr2: second RGS4 inhibitor counter-screen in uninduced cells lacking carbachol; calcium response (agonist-mode artifact), % at 10 µM; 1,900 tested, 22% active; shares compounds with RGS4 inh; HEK293 M3R/RGS4 non-induced, Fluo-4 calcium, no carbachol; normalised: buffer wells 0%, carbachol wells 100%;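 active = duplicate-averaged calcium rise in uninduced cells above buffer wells' mean plus 5 SD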
An asterisk follows results filed as active.

Results for O=C(NNC(=S)NC(=O)c1ccc(Br)cc1)c1ccc([N+](=O)[O-])cc1 ?
MrgX1 antag: inactive; MrgX1 ag: inactive; MrgX1 allo act: inactive; RGS4 inh: inactive; RGS4 pot: inactive

What do the screens show for `Cc1ccccc1OC(C)C(=O)NCc1cccnc1` (stereo unspecified)?
MrgX1 antag: inactive; MrgX1 ag: inactive; MrgX1 allo act: inactive; RGS4 inh: inactive; RGS4 pot: inactive

Results for Cc1c(CCC(=O)N2CCC(C(=O)O)CC2)c(=O)oc2cc3oc4c(c3cc12)CCCC4 ?
MrgX1 antag: inactive; MrgX1 ag: inactive; MrgX1 allo act: inactive; RGS4 inh: inactive; RGS4 pot: inactive

How did Cc1ccc(C(=O)NCC#N)cc1 do in these assays?
MrgX1 antag: inactive; MrgX1 ag: inactive; MrgX1 allo act: inactive; RGS4 inh: inactive; RGS4 pot: inactive

What do the screens show for `CCOC(=O)c1sc(=S)n(-c2ccccc2)c1N(C(C)=O)C(C)=O`?
MrgX1 antag: inactive; MrgX1 ag: inactive; MrgX1 allo act: inactive; RGS4 inh: 4.9*; RGS4 pot: inactive; RGS4 inh valid: inactive; RGS4 uninduced: inactive; RGS4 inh ctr2: inactive

How did Oc1ccc(Br)cc1/C=N/n1c(C2CCCCC2)n[nH]c1=S do in these assays?
MrgX1 antag: inactive; MrgX1 ag: inactive; MrgX1 allo act: inactive; RGS4 inh: 5.7*; RGS4 pot: inactive; RGS4 inh valid: 5.0%*; RGS4 uninduced: inactive; RGS4 inh ctr2: inactive

How did O=S(=O)(Nc1ccc(S(=O)(=O)Nc2nccs2)cc1)c1ccc2c(c1)OCCO2 do in these assays?
MrgX1 antag: inactive; MrgX1 ag: inactive; MrgX1 allo act: inactive; RGS4 inh: inactive; RGS4 pot: inactive; RGS4 inh valid: inactive; RGS4 uninduced: inactive; RGS4 inh ctr2: inactive

What do the screens show for `Cc1c(CC(=O)O)c(=O)oc2c(C)c(OCc3ccc(F)cc3F)ccc12`?
MrgX1 antag: inactive; MrgX1 ag: inactive; MrgX1 allo act: inactive; RGS4 inh: inactive; RGS4 pot: inactive

What do the screens show for `CCN(CCO)c1nc(SC)nc2c1sc1nc(-c3ccco3)c3c(c12)CCC3`?
MrgX1 antag: inactive; MrgX1 ag: inactive; MrgX1 allo act: inactive; RGS4 inh: inactive; RGS4 pot: inactive; RGS4 inh valid: inactive; RGS4 uninduced: inactive; RGS4 inh ctr2: inactive

How did Oc1ccc(-c2csc(-c3cccnc3)n2)cc1O do in these assays?
MrgX1 antag: inactive; MrgX1 ag: inactive; MrgX1 allo act: inactive; RGS4 inh: inactive; RGS4 pot: inactive

How did CCC(=O)Nc1ccc2c(c1)nc(CCNC(=O)c1ccco1)n2C do in these assays?
MrgX1 antag: inactive; MrgX1 ag: inactive; MrgX1 allo act: inactive; RGS4 inh: inactive; RGS4 pot: inactive; RGS4 uninduced: inactive; RGS4 inh ctr2: inactive

What do the screens show for `COc1ccc2c(c1)c(C(=O)CN1CCC(C(N)=O)CC1)c(C)n2C`?
MrgX1 antag: inactive; MrgX1 ag: inactive; MrgX1 allo act: inactive; RGS4 inh: inactive; RGS4 pot: inactive; RGS4 inh valid: inactive; RGS4 uninduced: inactive; RGS4 inh ctr2: inactive

What do the screens show for `CC(=O)/C(=N/Nc1ccccc1C)N1CCOCC1`?
MrgX1 antag: inactive; MrgX1 ag: inactive; MrgX1 allo act: inactive; RGS4 inh: inactive; RGS4 pot: inactive

Results for O=C(/C=C/c1cccnc1)c1ccc(F)c(F)c1 ?
MrgX1 antag: inactive; MrgX1 ag: inactive; MrgX1 allo act: inactive; RGS4 inh: 21*; RGS4 pot: inactive; RGS4 inh valid: 27%*; RGS4 uninduced: 46%*; RGS4 inh ctr2: inactive

What do the screens show for `N#Cc1cccc(NC(=O)CN2C(=O)NC(Cc3ccccc3)C2=O)c1` (stereo unspecified)?
MrgX1 antag: inactive; MrgX1 ag: inactive; MrgX1 allo act: inactive; RGS4 inh: inactive; RGS4 pot: inactive

Results for CSc1c(C#N)c(N)c(C#N)c2c1COC(C)(C)C2 ?
MrgX1 antag: inactive; MrgX1 ag: inactive; MrgX1 allo act: inactive; RGS4 inh: 5.8*; RGS4 pot: inactive; RGS4 inh valid: 5.5%*; RGS4 uninduced: inactive; RGS4 inh ctr2: inactive

What do the screens show for `COc1ccc(COC[C@H](C)[C@H](O)[C@@H](C)[C@H]2OC(=O)[C@@H]2C)cc1`?
MrgX1 antag: inactive; MrgX1 ag: inactive; MrgX1 allo act: inactive; RGS4 inh: inactive; RGS4 pot: inactive

How did O=C(/C=C/c1ccccc1)OCCN1C(=O)c2ccccc2C1=O do in these assays?
MrgX1 antag: inactive; MrgX1 ag: inactive; MrgX1 allo act: inactive; RGS4 inh: inactive; RGS4 pot: inactive

Results for O=C(/C=C/NNC(=O)c1ccc(Cl)cc1)c1ccccc1 ?
MrgX1 antag: inactive; MrgX1 ag: inactive; MrgX1 allo act: inactive; RGS4 inh: 6.1*; RGS4 pot: inactive; RGS4 inh valid: inactive; RGS4 uninduced: inactive; RGS4 inh ctr2: inactive

How did CCn1c(NC(=O)c2ccccc2F)c(-c2cccs2)c(=O)c2ccccc21 do in these assays?
MrgX1 antag: inactive; MrgX1 ag: inactive; MrgX1 allo act: inactive; RGS4 inh: inactive; RGS4 pot: inactive

How did O=c1c2[nH]c3cccc(Cl)c3c2ncn1Cc1ccco1 do in these assays?
MrgX1 antag: inactive; MrgX1 ag: inactive; MrgX1 allo act: inactive; RGS4 inh: inactive; RGS4 pot: inactive

Results for O=C1ON=C(c2ccccc2)/C1=C/c1ccc(O)c(O)c1 ?
MrgX1 antag: inactive; MrgX1 ag: inactive; MrgX1 allo act: inactive; RGS4 inh: 5.7*; RGS4 pot: inactive; RGS4 inh valid: 26%*; RGS4 uninduced: inactive; RGS4 inh ctr2: 53%*

How did CCN(C(=O)Cc1c(C(=O)O)n(C)c2ccccc12)c1cccc(C)c1 do in these assays?
MrgX1 antag: inactive; MrgX1 ag: inactive; MrgX1 allo act: inactive; RGS4 inh: inactive; RGS4 pot: inactive; RGS4 inh valid: inactive; RGS4 uninduced: inactive; RGS4 inh ctr2: inactive

What do the screens show for `O=C1CC(c2ccccc2)Sc2nc3ccccc3n21` (stereo unspecified)?
MrgX1 antag: inactive; MrgX1 ag: inactive; MrgX1 allo act: inactive; RGS4 inh: inactive; RGS4 pot: inactive

Results for OCC1OC(n2cnc3c(NC4CCCCC4)ncnc32)C(O)C1O (stereo unspecified) ?
MrgX1 antag: inactive; MrgX1 ag: inactive; MrgX1 allo act: inactive; RGS4 inh: inactive; RGS4 pot: inactive; RGS4 uninduced: 48%*; RGS4 inh ctr2: inactive

What do the screens show for `CC1(c2ccc(OC(F)F)cc2)NC(=O)N(CC(=O)Nc2ccc(F)cc2)C1=O` (stereo unspecified)?
MrgX1 antag: inactive; MrgX1 ag: inactive; MrgX1 allo act: inactive; RGS4 inh: inactive; RGS4 pot: inactive
